Screening results: PubChem BioAssay, several laboratories
The sample as a whole holds a higher share of hits than the screen did.
CHOP inh: CHOP inhibition in unfolded protein response. CHO-K1 CHOP-promoter luciferase, tunicamycin-induced, 15-18 h. AID 2732. actives 3.8% (n = 220,000). inhibition, % at 10 µM;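 active means compounds that reduced the stress-induced luciferase reporter signal by more than about 70% of percent inhibition, limit read from the data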;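 further: 0% = tunicamycin plus vehicle and 100% = wells without tunicamycin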
CHOP UPR activ: apoptotic UPR (CHOP) activation. activation, % at 10 µM. CHO-CHOP luciferase reporter, luminescence; percent of tunicamycin response over DMSO baseline. actives 0.34% (n = 330,000);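 active means at 10 µM dose, activation of 40% or more, normalized to positive control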;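 further: 100% = tunicamycin at 10 µg/mL and 0% = DMSO alone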
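Test system: CHO-CHOP cells, stable luciferase reporter of PERK-eIF2a-CHOP signalling | Quantity: 500 CHO-CHOP cells per well | Buffer or medium: F12 plus 10% serum | Compound dosing: 10 µM single point, 0.5% DMSO | Schedule: 6 h compound treatment, 37 °C | Signal: Luciferase luminescence | Control set: Tunicamycin high control, DMSO low control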
A1 inh: inhibitors of the anti-apoptotic protein A1, read as caspase activation. AID 2462. caspase activation, % (concentration not given with the values). MEF A1-2A-BIM cells, Caspase-Glo 3/7 luminescence, 3 h; percent of clofoctol response, vehicle zero. actives 0.066% (n = 330,000);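 active means over half of replicate activation scores above 10%, or exactly half above 10 with the replicate mean above 10; inconclusive means replicate mean below 10 yet half the replicates above 10; inactive means over half of replicates below 10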
XBP1 UPR activ: activators of adaptive arm of unfolded protein response (XBP1); AID 463104; CHO-XBP1 luciferase reporter, IRE1-XBP1 UPR activation, luminescence; percent of tunicamycin response, DMSO as zero; activation, % at 20 µM; actives 0.33% (n = 330,000);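 active means versus positive control, 20 µM dose yields 30% or more activation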;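 further: 100% = tunicamycin at 10 µg/mL and 0% = DMSO only wells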
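Test system: CHO-XBP1 luciferase reporter cells | Buffer or medium: Serum-containing F12 medium, 10% FBS | Schedule: 6 h compound exposure at 37 °C, 5% CO2 | Detection: Steady-Glo luciferase glow luminescence, 10 min after reagent addition | Read-out basis: Activation, % of tunicamycin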
An asterisk follows results filed as active; ? = inconclusive; . = no result shown.

SMILES	CHOP inh	CHOP UPR activ	A1 inh	XBP1 UPR activ
Cc1cc(NC(=O)c2c(F)cccc2Cl)n(-c2nc3ccccc3[nH]2)n1	75*	-2	1	0
Cc1cccc(CN(CC(=O)N/N=C/c2cccs2)S(=O)(=O)c2ccc(Cl)cc2)c1	78*	-2	0	-4
Clc1ccc(-n2ncc3c(NCc4ccco4)ncnc32)cc1	58	0	-1	6
CCOC(=O)C1=C(C)NC(C)=C(C(=O)OCC)C1c1ccccc1/C=C/C(=O)OC(C)(C)C	.	7	-1	39*
Cc1ccc(S(=O)(=O)Nc2ccc(-c3csc(-c4ccccc4)n3)cc2)cc1	94*	0	1	-2
CCOC(=O)[C@H]1[C@H]2COc3ccc(OC)cc3[C@@H]2N2C(=O)c3cc(F)c(F)cc3NC(=O)[C@@]12C	.	4	1	-2
O=C(O)COc1cccc(NC(=O)c2ccccc2)c1	-9	1	-2	0
C/C(=N\NC(=O)CNc1cccc(Cl)c1C)c1cccs1	92*	1	1	-1
COc1cccc(NCc2cc3c(C(C)(C)C)nn(-c4ccccc4)c3[nH]c2=O)c1	71*	2	0	2
O=C(Cn1[nH]c(=O)c2ccccc2c1=O)OCC(=O)N1CCc2ccccc2C1	4	0	8.3*	1
Clc1ccc(-c2noc(CN3CCCC3)n2)cc1	-4	2	-2	-1
COc1ccccc1N1CCN(C(c2cc3ccc(C)cc3[nH]c2=O)c2nnnn2C2CCCC2)CC1 (stereo not drawn)	34	1	0	0
O=C(Nc1cccc(Cl)c1)c1nc[nH]c1C(=O)NCCN(CCNC(=O)c1[nH]cnc1C(=O)Nc1cccc(Cl)c1)CCNC(=O)c1[nH]cnc1C(=O)Nc1cccc(Cl)c1	.	2	0	-2
COc1ccc(N2C(=O)CSC23CCC(C(C)(C)C)CC3)cc1 (stereo not drawn)	79*	2	1	4
Cc1ccc(C(=O)O/N=C(\N)c2ccc(Br)cc2)cc1	72*	4	-1	-3
Cc1[nH]c2ccccc2c1C1C(c2ccccc2)=NN=C(C(C)C)N1O (stereo not drawn)	72*	-2	-1	-1
COc1nc(N2CCCCCC2)nc(N2CCCCCC2)n1	88*	-2	0	3
COc1ccc(-n2cnc3cc(NS(=O)(=O)c4ccc(C)cc4)ccc32)cc1	7	0	0	0
CC(C)OCCCNS(=O)(=O)c1ccc2c(c1)OCCO2	4	-1	0	0
O=C(Nc1ccc2c(c1)CCC2)c1cc(S(=O)(=O)Nc2ccc(F)cc2)c(Cl)cc1Cl	78*	0	0	-2
CC1CC(=O)N(Cc2ccccc2)c2ccccc2N1C=O (stereo not drawn)	16	-2	-1	-2
O=C(COC(=O)c1c(F)cccc1F)NCCNC(=O)COC(=O)c1c(F)cccc1F	.	2	0	-2
COc1ccc(Oc2nnc(-c3ccc(C)cc3)c3ccccc23)cc1	83*	0	1	0
CCOC(=O)CSc1nnc2c(n1)C1(C)CCC2C1(C)C (stereo not drawn)	36	-1	0	2
CC1=NN(c2ccccc2)C(=O)/C1=C\C=C\c1ccccc1	-19	3	-1	-1
SMILES	CHOP inh	CHOP UPR activ	A1 inh	XBP1 UPR activ
O=C(CSc1nnc(SCc2ccc(Cl)cc2)s1)N/N=C/c1c[nH]c2ccccc12	92*	.	0	.
CCN(C(=O)CSc1nnc(C(C)N(C)C)n1-c1ccc(F)cc1)C1CCS(=O)(=O)C1 (stereo not drawn)	.	-3	.	2
CCOc1ccc(N2CCc3c(C)nc(SC)nc32)cc1	96*	-1	0	3
CCOC(=O)CC(=O)Nc1ccsc1C(N)=O	4	-1	1	-5
CCNc1nc(NC(C)C)nc(N(C#N)CCOc2ccc(Cl)cc2Cl)n1	76*	-2	1	-2
COc1cc(/C=N/N2C(=O)c3ccccc3NC2(C)c2cccc([N+](=O)[O-])c2)cc(Br)c1O (stereo not drawn)	4	-2	0	-3
Cc1sc2nc3c4ccccc4c(NCc4ccco4)nn3c(=O)c2c1C	-33	-1	-7	-12
CCOc1cc2c3c(c1)C(C)CC(C)(C)N3C(=O)C2=O (stereo not drawn)	-1	1	1	15
Cc1ccc(OCc2nnc(SCC(=O)CC(=O)Nc3ccccc3)o2)cc1	73*	-2	0	-3
O=C(CN1CCN(c2ccccc2F)CC1)c1c[nH]c2ccc(F)cc12	60	-3	1	-4
COc1ccc(N2CC(O)=C(c3nc(-c4ccc(Cl)cc4)cs3)C2=N)cc1	13	19	0	85*
Cc1ccc(C)c(OCCC(=O)NCCc2ccc(S(N)(=O)=O)cc2)c1	.	0	0	-3
CC(C)Nc1nc(Oc2ccc(=O)n(-c3ccccc3)n2)nc(N(C)C)n1	-8	0	0	2
O=C1c2ccccc2CC1Sc1nnc(-c2ccccn2)o1 (stereo not drawn)	12	.	.	.
Cc1c(Cl)c([N+](=O)[O-])nn1Cc1ccc(C(=O)N/N=C\c2ccccn2)o1	73*	.	0	.
CNS(=O)(=O)c1cccc(C(=O)OCc2cc(Cl)cc3c2OCOC3)c1	75*	1	0	0
N#Cc1ccsc1NC(=O)COC(=O)c1ccc(Br)o1	.	1	-3	0
Cc1nc(NC(=O)/C=C/c2ccccc2)sc1C(=O)Nc1ccc(Cl)cc1	88*	4	0	5
COc1cccc(NS(=O)(=O)c2c(C)cc(C)cc2C)c1	95*	2	0	0
CCOC(=O)c1[nH]c2ccc(OC)cc2c1NC(=O)CN1CCSCC1	9	2	-1	0
CCc1ccccc1NCc1cc(=O)oc2cc(C)ccc12	.	1	1	-3
Cc1nc2cc(-c3ccccc3)nn2c(C)c1CCC(=O)N1CCN(c2ccccn2)CC1	71*	.	.	.
O=C(Nc1ccccc1N(C(=O)c1ccco1)S(=O)(=O)c1cccs1)c1ccco1	85*	-2	-1	-4
CC(=O)Nc1ccc(Nc2cc(C)nc3c(-c4ccc(Cl)cc4)cnn23)cc1	75*	6	0	-1
Cc1cc(-c2ccccc2)n(-c2ccc(C(N)=O)cc2)n1	4	-1	0	0
SMILES	CHOP inh	CHOP UPR activ	A1 inh	XBP1 UPR activ
O=c1cc(N2CCCCC2)c(-c2ccccc2)nn1Cc1ccccc1Cl	90*	2	0	-4
Cc1nn(C)c(NC(=O)c2ccccc2Cl)c1Br	.	0	-1	3
CCCCCn1c(CCC(=O)Oc2ccccc2OC)nc2c1c(=O)[nH]c(=O)n2CCCC	71*	2	0	-3
Cn1cc(C(=O)CCl)c2ccccc21	88*	.	.	.
O=C(NCc1ccc2c(c1)OCO2)c1ccccc1Cl	.	4	0	1
CN(C)CCCNC(=O)/C(=C\c1ccc(-c2ccc(Br)cc2)o1)NC(=O)c1ccccc1	81*	2	0	0
Cc1ccc(C(=O)O/N=C(\N)c2ccccc2)c(Cl)c1	72*	-10	-8	-12
